We go through 4 compounds from ChEMBL document CHEMBL2157939 (J Med Chem, 2012).

Data set [1] has as its system Rattus norvegicus. The data set is described as follows: Antinociceptive activity in iv dosed Sprague-Dawley rat chronic constriction injury model assessed as paw withdrawal threshold to von Frey filament-induced pain administered as bolus injection. The format is functional. Put shortly:
(§1)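 Male SD rats (160−200 g at purchase) with CCI of left sciatic nerve (four loose silk ligatures, Bennett-Xie) under isoflurane. Single iv bolus doses 0.16 to 16 μmol/kg.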

Data set [2] has as its system Rattus norvegicus. The data set is described as follows: Antinociceptive activity in po dosed Sprague-Dawley rat chronic constriction injury model assessed as reduction in Von Frey filament-induced mechanical allodynia in ipsilateral hind paw. The format is functional.
Data set [3] has as its system Rattus norvegicus. The data set is described as follows: Antinociceptive activity in Sprague-Dawley rat chronic constriction injury model assessed as reduction in Von Frey filament-induced mechanical allodynia in ipsilateral hind paw at 8 umol/kg, po. The class given is functional, organism-based.
The test system of data set [4] is Rattus norvegicus. The data set is described as follows: Antinociceptive activity in Sprague-Dawley rat chronic constriction model assessed as reduction in Von Frey filament-induced mechanical allodynia in contralateral hind paw at 2 umol/kg, iv administered as bolus injection. The class given is functional, organism-based.
The test system of data set [5] is Rattus norvegicus. Description: Antinociceptive activity in Sprague-Dawley rat chronic constriction model assessed as reduction in Von Frey filament-induced mechanical allodynia in contralateral hind paw at 8 umol/kg, po. The format is functional, organism-based.
For data set [6], the system named is Rattus norvegicus. Description: Antinociceptive activity in Sprague-Dawley rat chronic constriction model assessed as reduction in Von Frey filament-induced mechanical allodynia in ipsilateral hind paw at 2 umol/kg, iv administered as bolus injection 5 mins post-naloxone coadministration. The class given is functional, organism-based. A digest of the protocol:
(§2)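 CCI rats (n = 6) given single sc naloxone hydrochloride 10 mg/kg or vehicle 5 min before single iv bolus of test item.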

Data set [7] is described as follows: Half life in human plasma at 1 mg/ml by RP-HPLC analysis. The format is ADME, cell-free.
Data set [8] in a line: Apparent permeability across human Caco2 cells at 200 uM by LC/MS analysis. The format is ADME, cell-based. Particulars: Caco-2. Put shortly: (§3)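 Caco-2 monolayers (passages 55−75; DMEM with 10% FBS, 1% L-glutamine, 1% nonessential amino acids, 37 °C, 5% CO2) used for apparent permeability; compound quantified by LC-MS.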
A general note: Passage across Caco-2 layers is used to estimate intestinal permeability.

Data set [9] relates to Caco-2. The data set is described as follows: Permeability across human Caco2 cells at 200 µM by LC/MS analysis in presence of lactose. The class given is ADME, cell-based. As to conditions: caco-2, 200 µM. Put shortly: as §3
Data set [10] relates to Caco-2. Description: Permeability across human Caco2 cells at 200 µM by LC/MS analysis in presence of galactose. The class given is ADME, cell-based. Particulars: caco-2, 200 µM. A digest of the protocol: as §3
Data set [11] has as its system Caco-2. Description: Permeability across human Caco2 cells at 200 µM by LC/MS analysis in presence of glucose. The format is ADME, cell-based. Particulars: caco-2, 200 µM. A digest of the protocol: as §3
Data set [12] addresses T1, Mu-type opioid receptor (Homo sapiens, UniProt P35372). The data set is described as follows: Displacement of [3H]DAMGO from mu-opioid receptor expressed in CHOK1 cells after overnight incubation by scintillation proximity assay. The format is cell-based, CHO-K1. A general note: In a radioligand displacement assay an active substance lowers the binding of a labelled ligand.

For data set [13], the target named is Delta-type opioid receptor (Homo sapiens, UniProt P41143). The data set is described as follows: Displacement of [3H]DPDPE from delta-opioid receptor expressed in CHOK1 cells after overnight incubation by scintillation proximity assay. The format is cell-based, CHO-K1. A digest of the protocol: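 Competitive displacement of [3H]DPDPE from human DOR in membranes of stably transfected CHOK1 cells, WGA-coated SPA beads. Eight concentrations, 10 pM to 1 μM; three independent experiments in triplicate, mean ± SEM.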

Data set [14] can be described thus: Selectivity ratio of Ki for delta-opioid receptor to Ki for mu-opioid receptor. A digest of the protocol: (§4)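 Competitive displacement scintillation proximity assay on frozen membranes from CHO-K1 cells stably expressing human MOR, DOR or KOR, with wheatgerm agglutinin-coated SPA beads. Labels: MOR [3H]DAMGO, DOR [3H]DPDPE, KOR [3H]diprenorphine. Eight compound concentrations from 10 pM to 1 μM. Three independent experiments, each in triplicate, reported as mean ± SEM. The ratio is each Ki divided by the MOR Ki.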

Data set [15] in a line: Selectivity ratio of Ki for kappa-opioid receptor to Ki for mu-opioid receptor. Put shortly:
as §4

The target in data set [16] is T1, Mu-type opioid receptor. The data set is described as follows: Agonist activity at mu-opioid receptor in human SH-SY5Y cells assessed as inhibition of forskolin-stimulated cAMP accumulation after 30 mins by immunoassay. The format is functional, cell-based. In general terms: Changes in cAMP serve as a functional read-out for many G protein-coupled receptors.
Data set [17] relates to Rattus norvegicus. Description: Antinociceptive activity in Sprague-Dawley rat chronic constriction injury model assessed as paw withdrawal threshold to von Frey filament-induced pain at 5 and 16 umol/kg, iv administered as bolus injection measured at 15 mins. The format is functional, organism-based. A digest of the protocol: as §1
In data set [18] the test system is Rattus norvegicus. The data set is described as follows: Antinociceptive activity in Sprague-Dawley rat chronic constriction injury model assessed as paw withdrawal threshold to von Frey filament-induced pain at 5 and 16 umol/kg, iv administered as bolus injection measured up to 1.5 hrs. The class given is functional, organism-based. Put shortly:
as §1

Data set [19] concerns Rattus norvegicus. Description: Antinociceptive activity in Sprague-Dawley rat chronic constriction injury model assessed as reduction in Von Frey filament-induced mechanical allodynia in ipsilateral hind paw at 8 and 16 umol/kg, po at 0.75 to 1 hr. The class given is functional, organism-based.
The subject of data set [20] is Rattus norvegicus. The data set is described as follows: Antinociceptive activity in Sprague-Dawley rat chronic constriction injury model assessed as reduction in Von Frey filament-induced mechanical allodynia in ipsilateral hind paw at 8 and 16 umol/kg, po up to 2 hrs. The class given is functional, organism-based.
For data set [21], the system named is Rattus norvegicus. The data set is described as follows: Antinociceptive activity in Sprague-Dawley rat chronic constriction model assessed as reduction in Von Frey filament-induced mechanical allodynia in contralateral hind paw at 5 umol/kg, iv administered as bolus injection. The class given is functional, organism-based.
For data set [22], the system named is Rattus norvegicus. The data set is described as follows: Antinociceptive activity in Sprague-Dawley rat chronic constriction model assessed as reduction in Von Frey filament-induced mechanical allodynia in ipsilateral hind paw at 5 umol/kg, iv administered as bolus injection 5 mins post-naloxone coadministration. The format is functional, organism-based. Put shortly:
as §2

Data set [23] deals with Rattus norvegicus. The data set is described as follows: Induction of constipation in fasted Sprague-Dawley rat assessed as inhibition of castor oil-induced diarrhea at 16 umol/kg, po administered 5 mins prior to castor-oil challenge measured up to 8 hrs. The class given is organism-based. As to conditions: in vivo. Put shortly:
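Drug-naive rats, 200−250 g, fasted ~16 h with water, then 1 h in individual wire-mesh cages without food or water. Oral test item or vehicle; 5 min later 1 mL castor oil by gavage. Diarrhea presence checked hourly to 8 h, scored by fecal boli weight and consistency.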

Data set [24] concerns Rattus norvegicus. Description: Effect on gastrointestinal motility in fasted Sprague-Dawley rat assessed as gastrointestinal propulsion of charcoal meal at 16 umol/kg, po administered prior to charcoal meal measured after 1 hr ( Rvb = 66.5 3.8% ). The format is ADME, organism-based. As to conditions: in vivo. Put shortly: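 Rats 200−250 g fasted ~16 h (water allowed), n = 8 per group, dosed orally just before gavage of 1 mL aqueous 10% activated charcoal/5% gum Arabic. Killed 1 h later (ip pentobarbital, cervical dislocation); small intestine length pylorus to ileocecal junction and farthest charcoal front measured as % propulsion.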

The test system of another data set is Plasma. Description: Plasma concentration in Sprague-Dawley rat at 10 umol/kg, po from 30 to 60 mins by LC/MS analysis. Particulars: in vivo, BLD = below limit of detection. The format is ADME, organism-based. Put shortly: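 Male SD rats, 280−310 g, gavaged with 500 μL of […] aqueous solution (10 μmol/kg). Tail-vein blood at 30, 60, 90 min into heparin tubes; plasma protein-precipitated with 3 volumes acetonitrile, supernatant quantified by LC-MS; n = 4.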

The subject of data set [25] is Rattus norvegicus. Description: Antinociceptive activity in Sprague-Dawley rat chronic constriction injury model assessed as paw withdrawal threshold to von Frey filament-induced pain 16 umol/kg, iv administered as bolus injection measured at 15 mins. The class given is functional, organism-based. Put shortly: as §1

As usually defined, the ED50 is the dose that gives a 50% effect, or the effect in half of the subjects. What is called half-life is the time needed for the level to fall by half in the phase considered. The low end stands for fast loss, the high end for slow loss. For orientation: Papp means the rate of passage across a membrane or cell layer, normalised by area and donor concentration. For orientation: Ki means a dissociation constant, usually derived from enzyme kinetics or from competition with a known ligand. High values mean a looser hold on the target, low ones a stronger hold on the target. As a reminder, the IC50 is the concentration that gives 50% inhibition.

Calls of active or inactive are those of the source.

T1 sequence (P35372 whole entry): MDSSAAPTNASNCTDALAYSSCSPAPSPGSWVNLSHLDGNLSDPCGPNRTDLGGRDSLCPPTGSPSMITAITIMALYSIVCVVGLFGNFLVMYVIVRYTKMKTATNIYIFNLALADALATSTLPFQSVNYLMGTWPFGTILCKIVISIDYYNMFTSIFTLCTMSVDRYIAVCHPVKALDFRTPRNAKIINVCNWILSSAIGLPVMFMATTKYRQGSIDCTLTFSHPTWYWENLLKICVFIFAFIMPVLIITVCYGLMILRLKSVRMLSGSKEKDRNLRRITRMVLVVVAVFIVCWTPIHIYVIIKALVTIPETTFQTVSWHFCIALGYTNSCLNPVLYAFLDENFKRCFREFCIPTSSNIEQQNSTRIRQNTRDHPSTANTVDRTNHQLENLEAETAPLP
Delta-type opioid receptor, sequence (P41143 whole entry): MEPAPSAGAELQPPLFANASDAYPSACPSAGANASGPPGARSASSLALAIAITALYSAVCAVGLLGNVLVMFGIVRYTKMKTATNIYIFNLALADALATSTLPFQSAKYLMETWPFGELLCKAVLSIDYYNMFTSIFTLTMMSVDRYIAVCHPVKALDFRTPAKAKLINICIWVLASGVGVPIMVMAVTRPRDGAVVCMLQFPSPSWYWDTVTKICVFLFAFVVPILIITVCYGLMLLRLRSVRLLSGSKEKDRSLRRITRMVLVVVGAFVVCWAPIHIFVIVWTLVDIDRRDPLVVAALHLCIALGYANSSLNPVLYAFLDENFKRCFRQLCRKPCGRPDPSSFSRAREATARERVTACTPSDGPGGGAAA

On to `CN1CC[C@]23c4c5ccc(O)c4O[C@H]2[C@@H](O)C=C[C@H]3[C@H]1C5` [MORPHINE], for which the ED50 worked out at 2.6 µmol/kg in the data set with Rattus norvegicus [1] and 20.7 µmol/kg in the data set on Rattus norvegicus [2]. Also, the outcome in the data set on Rattus norvegicus [3], in the data set with Rattus norvegicus [4] and with Rattus norvegicus [5] was Active. Also, the outcome with Rattus norvegicus [6] was inactive.

Take `NC(=O)[C@H](Cc1ccccc1)NC(=O)[C@H](Cc1c[nH]c2ccccc12)NC(=O)[C@@H]1CCCN1C(=O)[C@H](Cc1ccc(O)cc1)NC(=O)CCC(=O)N[C@@H]1O[C@H](CO)[C@@H](O[C@@H]2O[C@H](CO)[C@H](O)[C@H](O)[C@H]2O)[C@H](O)[C@H]1O`: the half-life at 1 mg/ml in data set [7] stood at 57.3 min. In addition, the Papp at 200 µM in data set [8] is 76 ×10⁻⁶ cm/s. Further, the figures for the permeability entry with Caco-2 [9], with Caco-2 [10] and with Caco-2 [11] were “impermeable”, “impermeable” and “permeable”, respectively. Also, the Ki at Mu-type opioid receptor [12] was 14.9 nM; in [13] it was 4750 nM. The Ratio Ki in [14] was 319; in data set [15], 105. The IC50 on Mu-type opioid receptor [16] was found to be 590 nM. In addition, the outcome with Rattus norvegicus [17], in the data set with Rattus norvegicus [18], in the data set with Rattus norvegicus [19] and in the data set with Rattus norvegicus [20] was Active. Moreover, the results for the ED50 in the data set on Rattus norvegicus [1] and with Rattus norvegicus [2] were 8.3 µmol/kg and 19.6 µmol/kg, respectively. Besides, the Activity result in the data set with Rattus norvegicus [2] is “Dose-dependent effect”; in the data set on Rattus norvegicus [23], “Non-toxic”; with Rattus norvegicus [24], 58.5%. For the same compound, the result with Rattus norvegicus [21], in the data set on Rattus norvegicus [5] and in the data set on Rattus norvegicus [22] was inactive.

For `NC(=O)[C@H](Cc1ccccc1)NC(=O)[C@H](Cc1c[nH]c2ccccc12)NC(=O)[C@@H]1CCCN1C(=O)[C@@H](N)Cc1ccc(O)cc1` [ENDOMORPHIN-1], the Papp at 200 µM in data set [8] amounted to 0.11 ×10⁻⁶ cm/s. Also, the Cp result with Plasma is on record as “BLD”. For the same compound, the outcome with Rattus norvegicus [25] was inactive.

As to `CC(C)NCC(O)COc1cccc2ccccc12` (configuration not stated) [PROPRANOLOL], the Papp at 200 µM in data set [8] was 150 ×10⁻⁶ cm/s.
